Experimental findings from ChEMBL document CHEMBL1121714, “Nonsteroidal antiinflammatory agents. 2. Synthesis of 4',5-disubstituted 3-biphenylylacetic acids and their derivatives with antiinflammatory and analgesic activities” (J Med Chem, 1981) are described below.

The test system of series [1] is Rattus norvegicus. Description: Inhibitory activity on carrageenan-induced paw edema in rats 3h after po administration of 50 mg/kg. In kind it is functional. The essentials: (§1)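 Oral dosing, screened first at 50 mg/kg and retested at 20 and 10 mg/kg if inhibition was 30% or more. Paw volume was remeasured at 3 h, and the increase was compared with controls to give percent inhibition.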
For orientation: In the carrageenan paw model, swelling and tenderness develop within hours.

In the next series the test system is Mus musculus. Put plainly: Analgesic activity against AcOH writhing after po administration. Background: In writhing tests, fewer writhes than in controls are read as antinociception.
The subject of series [2] is Rattus norvegicus. Put plainly: Inhibitory activity on carrageenan-induced paw edema in rats 3h after po administration of 20 mg/kg. The format is functional. The essentials:
as §1

Series [3] is described as follows: Acute toxicity was determined 168 hr after a single ip injection to groups of four male ddY mice. The format is organism-based. Particulars: mouse, in vivo. The essentials: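 LD50 calculated by the method of Weil.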
In series [4] the test system is Rattus norvegicus. Put plainly: Inhibitory activity on carrageenan-induced paw edema in rats 3h after po administration of 10 mg/kg. The format is functional. The essentials: as §1
The subject of series [5] is Rattus norvegicus. Description: Inhibitory activity on carrageenan-induced paw edema in rats 3h after po administration of 0.5 mg/kg. In kind it is functional. The following applies: read-out: Inhibition.
Series [6] deals with Rattus norvegicus. Description: Inhibitory activity on carrageenan-induced paw edema in rats 3h after po administration of 5 mg/kg. The format is functional. The following applies: read-out: Inhibition.
For series [7], the system named is Rattus norvegicus. Description: Inhibitory activity on carrageenan-induced paw edema in rats 3h after po administration of 2 mg/kg. In kind it is functional. Particulars: read-out: Inhibition.
Series [8] relates to Rattus norvegicus. Put plainly: Inhibitory activity on carrageenan-induced paw edema in rats 3h after administration of 20 mg/kg. In kind it is functional. An outline of the steps: as §1

Structures are written as SMILES. A value given as a limit tells only on which side of the number the result lay.

By ED50 is commonly meant the dose that gives a 50% effect, or the effect in half of the subjects. Higher therefore signals weaker potency. By LD50 is commonly meant the dose expected to kill half of the subjects tested.

As for `O=C(O)Cc1cc(Cl)cc(-c2ccccc2)c1`, the inhibition in vivo at 50 mg/kg with Rattus norvegicus [1] worked out at 32%. For the same compound, the ED50 in the series on Mus musculus was over 50 mg/kg. In addition, the inhibition in vivo at 20 mg/kg in the series on Rattus norvegicus [2] came to 25%. Also, the LD50 at 168 h in series [3] was found to be 283 mg/kg.
On the same counts, the results for `O=C(O)Cc1cccc(-c2ccc(Cl)cc2)c1` are 44%, over 50 mg/kg, under 25% and 238 mg/kg.
`CC(C(=O)O)c1cc(F)cc(-c2ccc(Cl)cc2)c1` (centres undefined) returned an inhibition in vivo at 50 mg/kg in the series on Rattus norvegicus [1] of under 39%. Also, the ED50 with Mus musculus was over 50 mg/kg. The compound further registered an inhibition in vivo at 20 mg/kg in the series on Rattus norvegicus [2] of under 26%. Also, the LD50 at 168 h in [3] was determined as 200 mg/kg.
On the same counts, the results for `O=C(O)Cc1cccc(-c2ccccc2)c1` are 47%, over 50 mg/kg, 0% and 566 mg/kg.
For `COc1cc(CC(=O)O)cc(-c2ccc(Cl)cc2)c1`, the inhibition in vivo at 50 mg/kg in the series on Rattus norvegicus [1] was found to be 53%. In the series with Mus musculus, this compound yielded an ED50 of 16.1 mg/kg. In the series with Rattus norvegicus [2], this compound gave an inhibition in vivo at 20 mg/kg of 65%. The compound further showed an inhibition in vivo at 10 mg/kg in the series on Rattus norvegicus [4] of 39%.
In the series on Rattus norvegicus [1], `CC(C(=O)O)c1cc(F)cc(-c2ccccc2)c1` (centres undefined) returned an inhibition in vivo at 50 mg/kg of 31%. This compound also showed an ED50 in the series on Mus musculus of over 50 mg/kg. In series [3], this compound had an LD50 at 168 h of 566 mg/kg.
`COc1ccc2c(c1)c(CC(=O)O)c(C)n2C(=O)c1ccc(Cl)cc1` [INDOMETHACIN]: the inhibition in vivo at 0.5 mg/kg with Rattus norvegicus [5] came out at 19%. In the series with Mus musculus, this compound displayed a 50% effective dose (ED50) of 3.1 mg/kg. In addition, the inhibition in vivo at 5 mg/kg in the series on Rattus norvegicus [6] came out at 45%. For the same compound, the inhibition in vivo at 2 mg/kg with Rattus norvegicus [7] is 25%.
As for `O=C(O)Cc1cc(Cl)cc(-c2ccc(Cl)cc2)c1`, in the series on Rattus norvegicus [1], the inhibition in vivo at 50 mg/kg came to 45%. Further, the ED50 in the series with Mus musculus is over 50 mg/kg. This compound also registered an inhibition in vivo at 20 mg/kg in the series with Rattus norvegicus [2] of 29%. For the same compound, in series [3], the LD50 at 168 h was 283 mg/kg.
Take `COc1ccc(-c2cc(CC(=O)O)cc(NC(C)=O)c2)cc1`: the inhibition in vivo at 50 mg/kg with Rattus norvegicus [1] worked out at 15%. In addition, the ED50 in the series with Mus musculus was over 50 mg/kg. Further, the LD50 at 168 h in series [3] was over 800 mg/kg.
In turn, `CC(=O)Nc1cc(CC(=O)O)cc(-c2ccccc2)c1` showed an inhibition in vivo at 50 mg/kg with Rattus norvegicus [1] of 5%. In the series with Mus musculus, this compound had an ED50 of over 50 mg/kg. In addition, in series [3], the LD50 at 168 h is over 800 mg/kg.
`O=C(O)Cc1cc(F)cc(-c2ccccc2)c1`: in the series with Rattus norvegicus [1], the inhibition in vivo at 50 mg/kg stood at 50%. The ED50 in the series with Mus musculus was over 50 mg/kg. This compound also yielded an inhibition in vivo at 20 mg/kg with Rattus norvegicus [8] of 45%. Besides, the inhibition in vivo at 10 mg/kg in the series on Rattus norvegicus [4] was determined as 26%. In series [3], this compound registered an LD50 at 168 h of 566 mg/kg.
In the series on Rattus norvegicus [1], `CC(=O)Nc1cc(CC(=O)O)cc(-c2ccc(Cl)cc2)c1` registered an inhibition in vivo at 50 mg/kg of 0%. The ED50 with Mus musculus was over 50 mg/kg. For the same compound, the LD50 at 168 h in series [3] amounted to 476 mg/kg.
`CC(C(=O)O)c1cc(Cl)cc(-c2ccc(Cl)cc2)c1` (centres undefined): the inhibition in vivo at 50 mg/kg in the series on Rattus norvegicus [1] was under 41%. Moreover, in the series on Mus musculus, the ED50 is over 50 mg/kg. This compound also registered an inhibition in vivo at 20 mg/kg in the series with Rattus norvegicus [2] of under 33%. For the same compound, the LD50 at 168 h in series [3] was determined as 200 mg/kg.
As to `Nc1cc(CC(=O)O)cc(-c2ccc(Cl)cc2)c1`, in the series on Rattus norvegicus [1], the inhibition in vivo at 50 mg/kg was determined as 16%. The same compound had an ED50 with Mus musculus of over 50 mg/kg. The same compound displayed an LD50 at 168 h in series [3] of 400 mg/kg.
The like results for `COc1ccc(-c2cccc(C(C)C(=O)O)c2)cc1` (centres undefined) were, in that order, 0%, over 50 mg/kg and 566 mg/kg.
The like results for `COc1ccc(-c2cc(N)cc(CC(=O)O)c2)cc1` were, in that order, 0%, over 50 mg/kg and 800 mg/kg.
On the same counts, the results for `Nc1cc(CC(=O)O)cc(-c2ccccc2)c1` are 0%, over 50 mg/kg and 566 mg/kg.
`CC(C(=O)O)c1cccc(-c2ccccc2)c1` (centres undefined) registered an inhibition in vivo at 50 mg/kg in the series with Rattus norvegicus [1] of 17%. It took a dose of 26.8 mg/kg to reach the 50% effect level in the series with Mus musculus (ED50). For the same compound, the LD50 at 168 h in [3] turned out to be 566 mg/kg.
The like results for `COc1ccc(-c2cc(Cl)cc(CC(=O)O)c2)cc1` were, in that order, 19%, over 50 mg/kg and 570 mg/kg.
In the series with Rattus norvegicus [1], `O=C(O)Cc1cc(F)cc(-c2ccc(Cl)cc2)c1` returned an inhibition in vivo at 50 mg/kg of 38%. This compound showed an ED50 with Mus musculus of over 50 mg/kg. In the series with Rattus norvegicus [2], this compound showed an inhibition in vivo at 20 mg/kg of 16%. Further, in series [3], the LD50 at 168 h was determined as 283 mg/kg.
Take `CC(C(=O)O)c1cccc(-c2ccc(Cl)cc2)c1` (centres undefined): the inhibition in vivo at 50 mg/kg in the series with Rattus norvegicus [1] amounted to 35%. The ED50 in the series on Mus musculus was found to be 45 mg/kg. This compound also registered an inhibition in vivo at 20 mg/kg in the series with Rattus norvegicus [2] of 31%. In series [3], this compound gave an LD50 at 168 h of 283 mg/kg.
`CC(C(=O)O)c1cc(Cl)cc(-c2ccccc2)c1` (centres undefined) gave an inhibition in vivo at 50 mg/kg with Rattus norvegicus [1] of 4%. In addition, in the series on Mus musculus, the ED50 is over 50 mg/kg. In series [3], the LD50 at 168 h was determined as 168 mg/kg.
On the same counts, the results for `COc1ccc(-c2cc(Cl)cc(C(C)C(=O)O)c2)cc1` (centres undefined) are 8%, over 50 mg/kg and 283 mg/kg.
For the compound `COc1ccc(-c2cccc(CC(=O)O)c2)cc1`, the inhibition in vivo at 50 mg/kg in the series with Rattus norvegicus [1] came out at 11%. In the series with Mus musculus, this compound had an ED50 of over 50 mg/kg. This compound gave an LD50 at 168 h in [3] of over 800 mg/kg.
